hERG rescue: compounds protecting human hERG from proarrhythmic drug block; Q12809; CHO-hERG, FluxOR thallium flux, dofetilide IC70 present; activation (rescue from dofetilide block), less the hit threshold, % at 10 µM; 310,000 compounds, 0.51% hits; AID 1511;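 active means activation above the mean of controls blocked by dofetilide plus 5 SD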;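 further: thallium influx through hERG after potassium depolarization seen as dye fluorescence rise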
KCNK9 block: blocks the human KCNK9 two-pore domain potassium channel. HEK293 KCNK9, FluxOR thallium flux fluorescence; hits give low values. B-score at 10 µM. 310,000 compounds, 1.2% hits;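 active means ratio B-score over 3 SD below the library mean, with starting fluorescence within 5 SD of its mean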;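 further: negative B-score means less thallium flux so channel inhibition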
KCNQ1 block: inhibitors of human KCNQ1 potassium channel. P51787. CHO-K1 KCNQ1, FluxOR thallium flux fluorescence; hits give high values. B-score at 10 µM. 310,000 compounds, 1.3% hits;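 active means compounds whose thallium flux B-score, printed positive for inhibition, exceeds three library SD while starting fluorescence stays within three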;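 further: channel opened by potassium depolarization with thallium stimulus after 20 min compound exposure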
KCNQ1 pot: human KCNQ1 channel potentiation or activation; AID 2648; 310,000 compounds, 0.35% hits; P51787; CHO-K1 KCNQ1, thallium flux FluxOR fluorescence; hits give high values; B-score at 10 µM;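 active means fluorescence ratio B-score, a plate-corrected score, at least three library SD, with initial intensity B-score within 5 SD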
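Schedule – 37 °C overnight plating, 90-min dark dye load, 20-min compound pretreatment · System – stable KCNQ1 CHO-K1 line · Probe or stimulus – thallium- and potassium-containing depolarizing buffer · Measured by – kinetic FluxOR fluorescence, 10 s baseline plus 110 s post-stimulus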
KCNK3 block: human KCNK3 channel inhibition, primary screen | B-score at 10 µM | AID 602410 | 340,000 compounds, 0.84% hits | CHO-KCNK3 thallium flux, FluxOR fluorescence; hits give low values | O14649;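 active means B-score under library mean minus 4 SD, starting fluorescence ratio at most library mean plus 5 SD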;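 further: more negative B-score means stronger inhibition of thallium flux through KCNK3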
Kir21 block: Kir2.1 (mouse) channel inhibition | B-score at 10 µM | 310,000 compounds, 0.85% hits | HEK293-Kir2.1, FluxOR thallium flux fluorescence; hits give low values | P35561 | AID 1672;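 active means fluorescence ratio B-score at or below minus 3 SD of library scores, with starting-brightness B-score within 2 SD, cut at about -4.2 in these data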;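 further: channel flux triggered by added potassium and thallium sulfate stimulus; B-score of peak minus minimum fluorescence over baseline after thallium stimulus; more negative B-score means stronger Kir2.1 block with less thallium influx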
Target sequence (P35561 whole entry, looked up): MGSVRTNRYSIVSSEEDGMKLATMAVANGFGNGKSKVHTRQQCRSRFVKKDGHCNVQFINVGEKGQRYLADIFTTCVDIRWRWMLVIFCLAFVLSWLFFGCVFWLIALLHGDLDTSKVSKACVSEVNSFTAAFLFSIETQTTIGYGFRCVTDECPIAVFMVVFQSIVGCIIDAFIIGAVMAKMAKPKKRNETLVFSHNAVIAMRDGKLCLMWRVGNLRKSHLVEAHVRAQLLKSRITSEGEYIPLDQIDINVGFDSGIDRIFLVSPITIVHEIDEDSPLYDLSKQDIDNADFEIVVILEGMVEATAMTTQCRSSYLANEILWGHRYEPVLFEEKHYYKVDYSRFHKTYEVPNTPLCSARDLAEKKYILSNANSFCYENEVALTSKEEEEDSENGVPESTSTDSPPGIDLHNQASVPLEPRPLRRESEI
A number is an active result; 0 = inactive; - = not tested or not shown. Shown are actives, neighbours in structure and some others; about 3.8% of the full set was active somewhere.

SMILES	hERG rescue	KCNK9 block	KCNQ1 block	KCNQ1 pot	KCNK3 block	Kir21 block
CCOc1ccc2[nH]c(=O)c(CN(CCN3CCCC3)C(=S)Nc3ccccc3OCC)cc2c1	0	0	0	10	0	0
CN(C(=O)C1CCCN(c2ncnc3c2nc2n3CCCCC2)C1)c1cccc(Cl)c1 (stereo not drawn)	0	0	0	0	0	0
CC(=O)Nc1ccc2c(c1)C(N1CC3CCC(CC3)C1)c1ccccc1-2 (stereo not drawn)	-	-	-	-	-10	-
CCCc1cc(=O)oc2cc(C)cc(OC(C)C(=O)NCc3ccccn3)c12 (stereo not drawn)	0	0	0	0	0	0
Cc1ccc(NC(=S)Nc2ccc(S(=O)(=O)Nc3ncccn3)cc2)cc1Cl	0	0	10	0	-	0
O=C(Nc1cc([N+](=O)[O-])ccc1O)c1cccc([N+](=O)[O-])c1	0	0	7	0	0	0
CC(=O)Nc1ccc(S(=O)(=O)NCCSCc2ccccc2Cl)cc1	0	0	0	0	0	0
CNc1nnc(SCC(=O)N2c3ccccc3NC(=O)CC2C)s1 (stereo not drawn)	-	-	-	-	0	-
CCC1(c2ccc(Cl)cc2)NC(=S)N(c2ccc(C)c(C)c2)N1 (stereo not drawn)	68	0	0	103	0	0
Cc1cc(C)n(CCOc2ccc(Cl)cc2Cl)n1	9.2	0	0	0	0	0
COc1ccc(C2N=C(c3ccccc3)C(C)(C)N2O)cc1 (stereo not drawn)	5.9	0	0	0	0	0
Cc1occc1C(=O)NCc1nc(-c2ccc(Cl)cc2)no1	0	0	0	0	0	0
Cc1csc(=O)n1CC(=O)OCC(=O)NC(C)c1ccc(F)cc1 (stereo not drawn)	-	-	-	-	0	-
COc1cccc(CC(=O)Nc2ccccc2N2CCCC2)c1	0	0	0	0	0	-6.74
O=C(COc1cccc(C(F)(F)F)c1)Nc1ccccc1N1CCCCC1	0	-7.84	0	0	0	0
NNC(=O)c1cc2c(N3CCC(Cc4ccccc4)CC3)ncnc2s1	0	0	6	0	0	0
COc1cccc(C(=O)Nc2cc(C)c3c(=O)oc4ccccc4c3n2)c1	0	-11	0	0	-10	0
COC(CNS(=O)(=O)c1cc2c3c(c1)CCN3C(=O)CC2)OC	0	0	0	0	0	0
COc1cc(OC)c(NC(=S)Nc2cc(Cl)cc(Cl)c2)cc1Cl	0	0	10	0	0	0
CC(Oc1ccc(Cl)cc1Cl)C(=O)NC(=S)N1CCc2ccccc21 (stereo not drawn)	28	0	0	9	0	0
O=C(COc1ccccc1Cl)NC(=S)Nc1ccccc1N1CCCC1	8.5	-13	0	7	0	0
N#CC1=C(N)C(C#N)(C#N)C(c2cccnc2)C2CC(c3ccccc3)CC=C12 (stereo not drawn)	0	0	0	0	0	0
Cc1c(C(=O)N2CCCCC2)c(S(=O)(=O)NCc2ccc(Cl)cc2)c(C)n1C	0	0	0	0	0	0
COc1ccc(OC)c(/C=C/C(=O)NCCc2nc3ccccc3[nH]2)c1	0	0	7	0	0	0
Cc1ccc(CNC(=O)c2ccc(N3CCC4(CC3)CC(c3cccc(Br)c3)=NO4)c(NC(=O)c3c(Cl)cccc3Cl)c2)cc1	-	-	-	-	0	-
SMILES	hERG rescue	KCNK9 block	KCNQ1 block	KCNQ1 pot	KCNK3 block	Kir21 block
NC(=O)Cn1c(S(=O)(=O)Cc2ccccc2)nc2ccccc21	0	0	0	0	0	0
CC(C)NC(=O)Nc1cccc(Cl)c1	0	0	0	0	0	0
COc1ccc(C(=O)Nc2cc(C(=O)c3ccccc3)c(C)oc2=O)cc1	0	0	0	0	0	0
NC(=NCCc1ccccc1)c1cccc([N+](=O)[O-])c1	0	0	7	0	0	0
CN(C(=S)NC(=O)c1ccc(Br)o1)c1ccccc1	0	0	0	0	0	0
Cc1ccc(C)c(S(=O)(=O)N2CCN(CC(=O)NC(=O)NCc3ccco3)CC2)c1	0	0	0	0	0	0
Nc1nc(CN2CCN(c3ccccc3F)CC2)nc(N2CCCc3ccccc32)n1	0	0	0	0	0	0
CCOc1ccccc1NC(=O)CN1CCC(C(=O)c2ccc(F)cc2)CC1	0	-7.1	0	0	0	0
COc1ccccc1N1CCN(C2CCCN(C(=O)c3ccoc3C)C2)CC1 (stereo not drawn)	0	0	0	0	0	0
CCC1CCCCN1S(=O)(=O)c1ccccc1[N+](=O)[O-] (stereo not drawn)	0	0	0	0	0	-4.33
O=C(/C=C/c1ccccc1F)c1cccc([N+](=O)[O-])c1	0	0	0	0	0	-5.48
COc1ccc(C(=O)NC(=S)Nc2ccc(CN3CCOCC3)cc2)cc1OC	0	0	0	0	0	0
CCc1nonc1NC(=O)COc1ccc(Cl)c(C)c1	0	0	6	0	0	0
CN1CCN(CCCNC(=O)c2ccc(Cn3c(=S)[nH]c4ccc(Br)cc4c3=O)cc2)CC1	0	0	0	0	0	0
Cc1cc2cc(CNC(=O)c3ccc4c(c3)OCO4)ccc2n1C	0	0	0	0	0	0
O=C(CSC1=Nc2ccccc2C2CC=NN12)Nc1ccc2c(c1)OCO2 (stereo not drawn)	-	-	-	-	0	-
COc1cccc(CN(C)CC2CCCN(CCc3ccccc3C)C2)c1 (stereo not drawn)	0	0	0	0	0	-6.55
O=C(O)c1ccc(CSc2nnc(-c3ccccc3Br)o2)cc1	0	0	0	0	0	0
COc1ccc2[nH]c(=O)c(CN(CCN3CCCC3)C(=O)Nc3ccccc3Cl)cc2c1	0	0	0	0	0	0
Cc1ccc(-c2csc3ncnc(N4CCc5ccccc5C4)c23)cc1	0	0	0	0	0	0
Cc1sc2nc(C(C)C)nc(SCC(=O)N3CCN(C(=O)c4ccco4)CC3)c2c1C	0	0	0	0	0	0
CC(C)CCNC(=O)C(c1ccc(O)cc1)N(C(=O)C1COc2ccccc2O1)c1cccc(O)c1 (stereo not drawn)	0	0	7	0	0	0
COc1ccc(S(=O)(=O)N2CCCCC2)cc1NS(=O)(=O)c1ccccc1	-	-	-	-	0	-
C/C=C(/C)C(=O)O[C@@H]1c2c(ccc3ccc(=O)oc23)O[C@@H]1C(C)(C)OC(=O)/C(C)=C\C	0	-7.14	0	0	0	0
Cc1nn2c(=O)cc(CSCC(=O)Nc3ccccc3Cl)nc2s1	0	0	0	0	0	0
Cc1cccc(NC(=S)NNC(=O)CC(C)O)c1C (stereo not drawn)	0	0	0	0	0	0
CCC1=C(OC(=O)N(CC)CC)N2C(=O)OC(=NCC3CC3)[C@]2(Cc2ccccc2)[C@H]2C1=CC[C@H]1C(=O)N(c3ccccc3)C(=O)[C@H]12	0	0	0	0	0	0
O=c1c2ccccc2nc(-c2cccc(Cl)c2)n1O	23	0	0	13	0	0

Bioassay records as filed in PubChem BioAssay.
